Data: ChEMBL document CHEMBL1921722, “In vitro and in vivo evaluation of select kahalalide F analogs with antitumor and antifungal activities” (Bioorg Med Chem, 2011)
≈ marks a conversion by molar mass, not a printed value.

Experiments:
[1] = tested on: SK-MEL-5; assay: Cytotoxicity against human SK-MEL-5 cells assessed as cell growth at 8 uM by sulforhodamine B assay relative to control; type: functional; settings: read-out: Activity
[2] = tested on: SN12C; assay: Cytotoxicity against human SN12C cells assessed as cell growth at 800 nM by sulforhodamine B assay relative to control; type: functional; settings: read-out: Activity
[3] = tested on: ACHN; assay: Cytotoxicity against human ACHN cells by sulforhodamine B assay; type: functional
Outline: (§1)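 Run at NCI in the DTP 60-cell-line human tumor panel by standard procedure. Compounds were first screened at a single concentration, then tested at five tenfold-spaced concentrations. GI50 is the concentration reducing treated-cell growth to half that of untreated controls; TGI is the concentration completely halting growth.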

[4] = tested on: SNB-75; assay: Cytotoxicity against human SNB75 cells assessed as cell growth at 8 uM by sulforhodamine B assay relative to control; type: functional; settings: read-out: Activity
[5] = tested on: BT-549; assay: Cytotoxicity against human BT549 cells assessed as cell growth at 8 nM by sulforhodamine B assay relative to control; type: functional; settings: read-out: Activity; outline: as §1
[6] = tested on: COLO 205; assay: Cytotoxicity against human COLO205 cells assessed as cell growth at 80 nM by sulforhodamine B assay relative to control; type: functional; settings: read-out: Activity; outline: as §1
[7] = tested on: MCF7; assay: Cytotoxicity against human MCF7 cells assessed as cell growth at 80 uM by sulforhodamine B assay relative to control; type: functional; settings: read-out: Activity
[8] = tested on: OVCAR-8; assay: Cytotoxicity against human OVCAR8 cells assessed as cell growth at 800 nM by sulforhodamine B assay relative to control; type: functional; settings: read-out: Activity
[9] = tested on: RPMI-8226; assay: Cytotoxicity against human RPMI8226 cells assessed as cell growth at 800 nM by sulforhodamine B assay relative to control; type: functional; settings: read-out: Activity
[10] = tested on: SF-539; assay: Cytotoxicity against human SF539 cells assessed as cell growth at 8 uM by sulforhodamine B assay relative to control; type: functional; settings: read-out: Activity
[11] = tested on: Hs-578T; assay: Cytotoxicity against human Hs578T cells assessed as cell growth at 8 uM by sulforhodamine B assay relative to control; type: functional; settings: read-out: Activity
[12] = tested on: SR; assay: Cytotoxicity against human SR cells assessed as cell growth at 8 uM by sulforhodamine B assay relative to control; type: functional; settings: read-out: Activity
[13] = tested on: SK-MEL-5; assay: Cytotoxicity against human SK-MEL-5 cells assessed as cell growth at 8 nM by sulforhodamine B assay relative to control; type: functional; settings: read-out: Activity
[14] = tested on: RXF 393; assay: Cytotoxicity against human RXF393 cells assessed as cell growth at 8 uM by sulforhodamine B assay relative to control; type: functional; settings: read-out: Activity
[15] = Acute toxicity in ip dosed athymic nude mouse assessed as mortality after 24 days; type: organism-based; settings: in vivo
Outline: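 Female athymic nude mice, non-tumored; single IP injection, one mouse per dose level, 400, 200 and 100 mg/kg first, then 50, 25 and 12.5 mg/kg. Dose volume 0.1 ml/10 g body weight. Body weight and survival monitored; animals sacrificed on >20% weight loss or other significant toxicity.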

[16] = tested on: SN12C; assay: Cytotoxicity against human SN12C cells assessed as cell growth at 80 nM by sulforhodamine B assay relative to control; type: functional; settings: read-out: Activity
[17] = tested on: SN12C; assay: Cytotoxicity against human SN12C cells assessed as cell growth at 80 uM by sulforhodamine B assay relative to control; type: functional; settings: read-out: Activity
[18] = tested on: SNB-19; assay: Cytotoxicity against human SNB19 cells assessed as cell growth at 8 nM by sulforhodamine B assay relative to control; type: functional; settings: read-out: Activity
[19] = tested on: Candida albicans; assay: Antimicrobial activity against Candida albicans ATCC 90028 by CLSI method; type: functional, organism-based
[20] = tested on: NCI-H460; assay: Cytotoxicity against human NCI-H460 cells assessed as cell growth at 800 nM by sulforhodamine B assay relative to control; type: functional; settings: read-out: Activity
[21] = tested on: Mus musculus; assay: Acute toxicity in athymic nude mouse assessed as mortality at 200 mg/kg, […] after 19 days; type: organism-based; set-up: dose 200 mg/kg, route intraperitoneal; settings: in vivo, ip, 456 h
[22] = tested on: SF-539; assay: Cytotoxicity against human SF539 cells assessed as cell growth at 800 nM by sulforhodamine B assay relative to control; type: functional; settings: read-out: Activity
[23] = tested on: SF-539; assay: Cytotoxicity against human SF539 cells assessed as cell growth at 8 nM by sulforhodamine B assay relative to control; type: functional; settings: read-out: Activity
[24] = tested on: ACHN; assay: Cytotoxicity against human ACHN cells assessed as cell growth at 800 nM by sulforhodamine B assay relative to control; type: functional; settings: read-out: Activity; outline: as §1
[25] = tested on: EKVX; assay: Cytotoxicity against human EKVX cells assessed as cell growth at 8 uM by sulforhodamine B assay relative to control; type: functional; settings: read-out: Activity
[26] = tested on: BT-549; assay: Cytotoxicity against human BT549 cells assessed as cell growth at 800 nM by sulforhodamine B assay relative to control; type: functional; settings: read-out: Activity; outline: as §1
[27] = tested on: OVCAR-5; assay: Cytotoxicity against human OVCAR5 cells assessed as cell growth at 80 uM by sulforhodamine B assay relative to control; type: functional; settings: read-out: Activity
[28] = tested on: Hs-578T; assay: Cytotoxicity against human Hs578T cells assessed as cell growth at 8 nM by sulforhodamine B assay relative to control; type: functional; settings: read-out: Activity
[29] = tested on: LOX IMVI; assay: Cytotoxicity against human LOXIMVI cells assessed as cell growth at 80 nM by sulforhodamine B assay relative to control; type: functional; settings: read-out: Activity
[30] = tested on: SK-MEL-28; assay: Cytotoxicity against human SK-MEL-28 cells assessed as cell growth at 80 nM by sulforhodamine B assay relative to control; type: functional; settings: read-out: Activity
[31] = tested on: PC-3; assay: Cytotoxicity against human PC3 cells by sulforhodamine B assay; type: functional
Outline: (§2)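 NCI Developmental Therapeutics Program 60-cell-line human tumor panel screen, run at NCI. A single-concentration pre-screen was followed by a five-concentration dose-response in 10-fold steps. GI50 is the concentration that reduces growth of treated cells to half that of untreated control cells. TGI is the concentration that completely halts growth.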

[32] = tested on: SF-295; assay: Cytotoxicity against human SF295 cells assessed as cell growth at 8 nM by sulforhodamine B assay relative to control; type: functional; settings: read-out: Activity
[33] = tested on: IGROV-1; assay: Cytotoxicity against human IGROV1 cells assessed as cell growth at 8 uM by sulforhodamine B assay relative to control; type: functional; settings: read-out: Activity
[34] = tested on: TK-10; assay: Cytotoxicity against human TK10 cells by sulforhodamine B assay; type: functional; settings: for TGI: read-out: pTGI (converted); outline: as §2
[35] = tested on: NCI/ADR-RES; assay: Cytotoxicity against human NCI/ADR-RES cells assessed as cell growth at 800 nM by sulforhodamine B assay relative to control; type: functional; settings: read-out: Activity
[36] = tested on: MCF7; assay: Cytotoxicity against human MCF7 cells assessed as cell growth at 800 nM by sulforhodamine B assay relative to control; type: functional; settings: read-out: Activity
[37] = tested on: COLO 205; assay: Cytotoxicity against human COLO205 cells assessed as cell growth at 80 uM by sulforhodamine B assay relative to control; type: functional; settings: read-out: Activity; outline: as §1
[38] = tested on: MOLT-4; assay: Cytotoxicity against human MOLT4 cells assessed as cell growth at 8 uM by sulforhodamine B assay relative to control; type: functional; settings: read-out: Activity
[39] = tested on: OVCAR-5; assay: Cytotoxicity against human OVCAR5 cells assessed as cell growth at 80 nM by sulforhodamine B assay relative to control; type: functional; settings: read-out: Activity
[40] = tested on: OVCAR-3; assay: Cytotoxicity against human OVCAR3 cells assessed as cell growth at 8 nM by sulforhodamine B assay relative to control; type: functional; settings: read-out: Activity

C/C=C1\NC(=O)[C@H](Cc2ccccc2)NC(=O)[C@@H](C(C)C)NC(=O)[C@@H]([C@@H](C)CC)NC(=O)[C@H](NC(=O)[C@H](NC(=O)[C@H](CCCNCc2ccc(N3CCOCC3)cc2)NC(=O)[C@H]2CCCN2C(=O)[C@H](NC(=O)[C@@H](NC(=O)[C@@H](NC(=O)[C@H](NC(=O)CCCC(C)C)C(C)C)[C@@H](C)O)C(C)C)C(C)C)[C@@H](C)CC)[C@@H](C)OC(=O)[C@H](C(C)C)NC1=O
growth at 8 µM [1]: -100%
growth at 0.8 µM [2]: 86%
LC50 [3]: 4790 nM
GI50 ([3]; read-out: GI50): 1270 nM
TGI ([3]; read-out: TGI): 2470 nM
GI50 ([3]; read-out: pGI50 (converted)): 1260 nM
TGI ([3]; read-out: pTGI (converted)): 2450 nM
growth at 8 µM [4]: -80%
growth at 0.008 µM [5]: 106%
growth at 0.08 µM [6]: 95%
growth at 80 µM [7]: 6%
growth at 0.8 µM [8]: 96%
growth at 0.8 µM [9]: 76%
growth at 8 µM [10]: -89%
growth at 8 µM [11]: -46%
growth at 8 µM [12]: 15%
growth at 0.008 µM [13]: 105%
growth at 8 µM [14]: -47%
MTD at 576 h [15]: 12.5 mg/kg
growth at 0.08 µM [16]: 91%
growth at 80 µM [17]: -17%
growth at 0.008 µM [18]: 95%
IC50 [19]: 5760 nM
MFC [19]: > 20 µM
MIC [19]: 20 µM (≈ 33.1 µg/mL)
growth at 0.8 µM [20]: 104%
Activity [21]: Toxic
growth at 0.8 µM [22]: 93%
growth at 0.008 µM [23]: 101%
growth at 0.8 µM [24]: 90%
growth at 8 µM [25]: -76%
growth at 0.8 µM [26]: 89%
growth at 80 µM [27]: -47%
growth at 0.008 µM [28]: 109%
growth at 0.08 µM [29]: 100%
growth at 0.08 µM [30]: 99%
LC50 [31]: 741 nM
GI50 ([31]; read-out: GI50): 156 nM
TGI ([31]; read-out: TGI): 340 nM
GI50 ([31]; read-out: pGI50 (converted)): 155 nM
TGI ([31]; read-out: pTGI (converted)): 339 nM
growth at 0.008 µM [32]: 107%
growth at 8 µM [33]: -75%
GI50 [34]: 1480 nM
LC50 [34]: 5370 nM
TGI [34]: 2820 nM
growth at 0.8 µM [35]: 85%
growth at 0.8 µM [36]: 91%
growth at 80 µM [37]: 13%
growth at 8 µM [38]: 83%
growth at 0.08 µM [39]: 93%
growth at 0.008 µM [40]: 100%

C/C=C1\NC(=O)[C@H](Cc2ccccc2)NC(=O)[C@@H](C(C)C)NC(=O)[C@@H]([C@@H](C)CC)NC(=O)[C@H](NC(=O)[C@H](NC(=O)[C@H](CCCNCc2ccc(F)c(C)c2)NC(=O)[C@H]2CCCN2C(=O)[C@H](NC(=O)[C@@H](NC(=O)[C@@H](NC(=O)[C@H](NC(=O)CCCC(C)C)C(C)C)[C@@H](C)O)C(C)C)C(C)C)[C@@H](C)CC)[C@@H](C)OC(=O)[C@H](C(C)C)NC1=O
growth at 8 µM [1]: -100%
growth at 0.8 µM [2]: 87%
LC50 [3]: 4070 nM
GI50 ([3]; read-out: GI50): 1120 nM
TGI ([3]; read-out: TGI): 2140 nM
GI50 ([3]; read-out: pGI50 (converted)): 1120 nM
TGI ([3]; read-out: pTGI (converted)): 2140 nM
growth at 8 µM [4]: -73%
growth at 0.008 µM [5]: 106%
growth at 0.08 µM [6]: 90%
growth at 80 µM [7]: 3%
growth at 0.8 µM [8]: 92%
growth at 0.8 µM [9]: 59%
growth at 8 µM [10]: -93%
growth at 8 µM [11]: -48%
growth at 8 µM [12]: -50%
growth at 0.008 µM [13]: 99%
growth at 8 µM [14]: -61%
MTD at 576 h [15]: 12.5 mg/kg
growth at 0.08 µM [16]: 94%
growth at 80 µM [17]: -96%
growth at 0.008 µM [18]: 99%
IC50 [19]: 3640 nM
MFC [19]: 20 µM (≈ 32 µg/mL)
MIC [19]: 10 µM (≈ 16 µg/mL)
growth at 0.8 µM [20]: 104%
Activity [21]: Non-toxic
growth at 0.8 µM [22]: 93%
growth at 0.008 µM [23]: 105%
growth at 0.8 µM [24]: 81%
growth at 8 µM [25]: -82%
growth at 0.8 µM [26]: 87%
growth at 80 µM [27]: -98%
growth at 0.008 µM [28]: 102%
growth at 0.08 µM [29]: 94%
growth at 0.08 µM [30]: 105%
LC50 [31]: 708 nM
GI50 ([31]; read-out: GI50): 165 nM
TGI ([31]; read-out: TGI): 342 nM
GI50 ([31]; read-out: pGI50 (converted)): 166 nM
TGI ([31]; read-out: pTGI (converted)): 339 nM
growth at 0.008 µM [32]: 99%
growth at 8 µM [33]: -75%
GI50 [34]: 1480 nM
TGI [34]: 2880 nM
growth at 0.8 µM [35]: 91%
growth at 0.8 µM [36]: 80%
growth at 80 µM [37]: 33%
growth at 8 µM [38]: -5%
growth at 0.08 µM [39]: 96%
growth at 0.008 µM [40]: 105%
